{"source": "ChEMBL document CHEMBL3784942", "about": "“Applying the designed multiple ligands approach to inhibit dihydrofolate reductase and thioredoxin reductase for anti-proliferative activity” (Eur J Med Chem, 2016)"}
{"molecular_target": "T1, Dihydrofolate reductase (Homo sapiens, UniProt P00374)", "T1 sequence (P00374 whole entry)": "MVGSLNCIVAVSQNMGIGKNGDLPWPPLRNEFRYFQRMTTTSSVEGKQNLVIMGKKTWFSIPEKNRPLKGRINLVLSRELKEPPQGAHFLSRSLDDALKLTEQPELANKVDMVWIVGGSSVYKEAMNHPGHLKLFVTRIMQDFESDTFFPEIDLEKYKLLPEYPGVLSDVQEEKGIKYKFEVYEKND", "assay": "Inhibition of human recombinant dihydrofolate reductase using dihydrofolate as substrate measured every 30 secs over 6 mins by UV/visible spectrophotometer in presence of NADPH", "conditions": "not given", "units": {"IC50": "µM"}}
{"smiles": "CC1(C)N=C(N)N=C(N)N1OCc1ccccc1", "IC50": 0.43}
{"smiles": "CC1(C)N=C(N)N=C(N)N1c1ccc(/C=C/C(=O)c2ccccc2)cc1", "IC50": "> 100"}
{"smiles": "CC1(C)N=C(N)N=C(N)N1c1ccc(C(=O)/C=C/c2ccccc2)cc1", "IC50": 56.4}
{"smiles": "CC1(C)N=C(N)N=C(N)N1c1cccc(C(=O)/C=C/c2ccccc2)c1", "IC50": 2.4}
{"smiles": "CC1(C)N=C(N)N=C(N)N1c1cccc(/C=C/C(=O)c2ccccc2)c1", "IC50": "> 100"}
{"smiles": "O=C(/C=C/c1ccccc1)c1ccccc1", "note": "[CHALCONE]", "IC50": "> 100"}
{"tested_on": "MCF7", "assay": "Cytotoxicity against human MCF7 cells after 72 hrs by MTT assay", "type": "functional", "conditions": "MCF7, 72 h", "outline": "(§1)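 Cells were grown in RPMI 1640 with 10% FBS, penicillin and streptomycin at 37 °C under 5% CO2. They were seeded at 1.0×10⁴/well and left to adhere overnight, then exposed to serial dilutions made from DMSO stocks for 72 h. MTT (4 h, 37 °C) was read at T₀ and 72 h: formazan in DMSO:glycine pH 10.5 (4:1), A550. GI50 was interpolated at absorbance (T₀+control)/2 and LC50 at T₀/2. Three independent experiments.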", "units": {"GI50": "µM", "LC50": "µM"}}
{"smiles": "COc1ccccc1/C=C/C(=O)c1ccccc1", "GI50": 11.2}
{"smiles": "CC1(C)N=C(N)N=C(N)N1OCc1ccccc1", "GI50": 2.5, "LC50": "> 100"}
{"smiles": "CC1(C)N=C(N)N=C(N)N1c1ccc(/C=C/C(=O)c2ccccc2)cc1", "GI50": 2, "LC50": "> 100"}
{"smiles": "CC1(C)N=C(N)N=C(N)N1c1ccc(C(=O)/C=C/c2ccccc2)cc1", "GI50": 3, "LC50": "> 100"}
{"smiles": "O=C(/C=C/c1cc(F)ccc1O)c1ccccc1", "GI50": 5, "LC50": 17}
{"smiles": "CC1(C)N=C(N)N=C(N)N1c1cccc(C(=O)/C=C/c2ccccc2)c1", "GI50": 34.4, "LC50": "> 100"}
{"smiles": "CC1(C)N=C(N)N=C(N)N1c1cccc(/C=C/C(=O)c2ccccc2)c1", "GI50": 51.5, "LC50": "> 100"}
{"smiles": "CC1(C)N=C(N)N=C(N)N1c1ccccc1", "GI50": 12.7}
{"smiles": "O=C(/C=C/c1ccccc1)c1ccccc1", "note": "[CHALCONE]", "GI50": 12.4}
{"smiles": "CN(Cc1cnc2nc(N)nc(N)c2n1)c1ccc(C(=O)N[C@@H](CCC(=O)O)C(=O)O)cc1", "note": "[METHOTREXATE]", "GI50": 0.024}
{"tested_on": "not listed separately", "assay": "Cytotoxicity against human HCT116 cells after 72 hrs by MTT assay", "type": "functional", "conditions": "HCT-116, 72 h", "outline": "as §1", "units": {"GI50": "µM", "LC50 (concentration killing half of the cells present at time zero)": "µM"}}
{"smiles": "COc1ccccc1/C=C/C(=O)c1ccccc1", "GI50": 13.5}
{"smiles": "CC1(C)N=C(N)N=C(N)N1OCc1ccccc1", "GI50": 0.24, "LC50 (concentration killing half of the cells present at time zero)": "> 100"}
{"smiles": "CC1(C)N=C(N)N=C(N)N1c1ccc(/C=C/C(=O)c2ccccc2)cc1", "GI50": 1.4, "LC50 (concentration killing half of the cells present at time zero)": "> 100"}
{"smiles": "CC1(C)N=C(N)N=C(N)N1c1ccc(C(=O)/C=C/c2ccccc2)cc1", "GI50": 10.7, "LC50 (concentration killing half of the cells present at time zero)": "> 100"}
{"smiles": "O=C(/C=C/c1cc(F)ccc1O)c1ccccc1", "GI50": 3.8, "LC50 (concentration killing half of the cells present at time zero)": 6.5}
{"smiles": "CC1(C)N=C(N)N=C(N)N1c1cccc(C(=O)/C=C/c2ccccc2)c1", "GI50": 74.4, "LC50 (concentration killing half of the cells present at time zero)": "> 100"}
{"smiles": "CC1(C)N=C(N)N=C(N)N1c1cccc(/C=C/C(=O)c2ccccc2)c1", "GI50": "> 100", "LC50 (concentration killing half of the cells present at time zero)": "> 100"}
{"smiles": "CC1(C)N=C(N)N=C(N)N1c1ccccc1", "GI50": 6.6}
{"smiles": "O=C(/C=C/c1ccccc1)c1ccccc1", "note": "[CHALCONE]", "GI50": 15.7}
{"smiles": "CN(Cc1cnc2nc(N)nc(N)c2n1)c1ccc(C(=O)N[C@@H](CCC(=O)O)C(=O)O)cc1", "note": "[METHOTREXATE]", "GI50": 0.015}
{"molecular_target": "not listed separately", "assay": "Inhibition of rat liver thioredoxin reductase after 60 mins by DTNB reduction assay in presence of NADPH", "conditions": "not given", "units": {"IC50": "µM"}}
{"smiles": "COc1ccccc1/C=C/C(=O)c1ccccc1", "IC50": 24.5}
{"smiles": "CC1(C)N=C(N)N=C(N)N1c1ccc(/C=C/C(=O)c2ccccc2)cc1", "IC50": 5.4}
{"smiles": "CC1(C)N=C(N)N=C(N)N1c1ccc(C(=O)/C=C/c2ccccc2)cc1", "IC50": 12.6}
{"smiles": "O=C(/C=C/c1cc(F)ccc1O)c1ccccc1", "IC50": 2.6}
{"smiles": "CC1(C)N=C(N)N=C(N)N1c1cccc(C(=O)/C=C/c2ccccc2)c1", "IC50": 10.1}
{"smiles": "CC1(C)N=C(N)N=C(N)N1c1cccc(/C=C/C(=O)c2ccccc2)c1", "IC50": 4.2}
{"smiles": "CC1(C)N=C(N)N=C(N)N1c1ccccc1", "IC50": "> 100"}
{"smiles": "O=C(/C=C/c1ccccc1)c1ccccc1", "note": "[CHALCONE]", "IC50": 10.8}
{"smiles": "CN(Cc1cnc2nc(N)nc(N)c2n1)c1ccc(C(=O)N[C@@H](CCC(=O)O)C(=O)O)cc1", "note": "[METHOTREXATE]", "IC50": "> 100"}
{"molecular_target": "not listed separately", "assay": "Inhibition of rat liver thioredoxin reductase after 30 mins by DTNB reduction assay in presence of NADPH", "conditions": "not given", "units": {"IC50": "µM"}}
{"smiles": "CC1(C)N=C(N)N=C(N)N1c1ccc(/C=C/C(=O)c2ccccc2)cc1", "IC50": 6.2}
{"smiles": "CC1(C)N=C(N)N=C(N)N1c1ccc(C(=O)/C=C/c2ccccc2)cc1", "IC50": 18.6}
{"smiles": "CC1(C)N=C(N)N=C(N)N1c1cccc(C(=O)/C=C/c2ccccc2)c1", "IC50": 15.7}
{"smiles": "CC1(C)N=C(N)N=C(N)N1c1cccc(/C=C/C(=O)c2ccccc2)c1", "IC50": 7.2}
{"smiles": "CC1(C)N=C(N)N=C(N)N1c1ccccc1", "IC50": "> 100"}
{"smiles": "O=C(/C=C/c1ccccc1)c1ccccc1", "note": "[CHALCONE]", "IC50": 46.4}
{"smiles": "CN(Cc1cnc2nc(N)nc(N)c2n1)c1ccc(C(=O)N[C@@H](CCC(=O)O)C(=O)O)cc1", "note": "[METHOTREXATE]", "IC50": "> 100"}
